ChEMBL document CHEMBL2163267, “Novel N-linked aminopiperidine inhibitors of bacterial topoisomerase type II with reduced pK(a): antibacterial agents with an improved safety profile” (J Med Chem, 2012)
In brackets after ≈: the same amount, converted by molar mass.

Columns and labels:
[1] = AUC in Beagle dog at 10 mg/kg, iv administered as infusion; format: ADME, organism-based, Canis lupus familiaris; design: dose 10 mg/kg, route intravenous; conditions: plasma
Method in brief: (§1)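 Single iv dose (3 mg/kg bolus, or 10 mg/kg infusion, per line). Rats in groups of three, bolus via cannulated jugular vein. Male beagle dogs (n = 3), iv as 15 min infusion, sampled 0 to 24 h. Serial whole-blood samples taken at time intervals. Plasma levels measured by LC-MS/MS. Parameters estimated by non-compartmental analysis.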

[2] = AUC in Wistar Han rat at 10 mg/kg, iv administered as infusion; format: ADME, organism-based; design: dose 10 mg/kg, route intravenous; conditions: plasma; method in brief: as §1
[3] = Half life in Beagle dog at 10 mg/kg, iv administered as infusion and po; format: ADME, organism-based, Canis lupus familiaris; design: dose 10 mg/kg, route oral; conditions: in vivo
Canis familiaris = assay: Volume of distribution in Beagle dog at 10 mg/kg, iv administered as infusion and po; format: ADME, organism-based, Canis lupus familiaris; design: dose 10 mg/kg, route oral; conditions: in vivo; method in brief: as §1
Rattus norvegicus = assay: Volume of distribution in Wistar Han rat at 10 mg/kg, iv administered as infusion and po; format: ADME, organism-based; design: dose 10 mg/kg, route oral; conditions: in vivo; method in brief: as §1
[4] = Intrinsic clearance in human hepatocytes measured per 10^6 cells; format: ADME, cell-based, Hepatocyte; conditions: read-out: CLH
[5] = Intrinsic clearance in Beagle dog hepatocytes measured per 10^6 cells; format: ADME, cell-based, Canis lupus familiaris, Hepatocyte; conditions: read-out: CLH
[6] = Intrinsic clearance in Wistar Han rat hepatocytes measured per 10^6 cells; format: ADME, cell-based, Hepatocyte; conditions: read-out: CLH
[7] = Dissociation constant, pKa of the compound by pH metric assay; format: physicochemical
Method in brief: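 pH-metric titration on an automated titrator, run in triplicate. Accuracy about 0.02 log units.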

[8] = Octanol-phosphate buffer partition coefficient, log D of the compound at pH 7.4 by shake flask method; format: physicochemical
Method in brief: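 Shake-flask partition between n-octanol and 10 mM phosphate buffer at pH 7.4. Shaken 1 h at 1200 rpm to reach equilibrium. Phases analysed by LC/UV, with MS for mass confirmation.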

[9] = Inhibition of Escherichia coli DNA topoisomerase 4 subunit ParC/DNA topoisomerase 4 subunit ParE ATPase activity after 24 hrs by malachite green staining-based colorimetric assay
[10] = Fraction unbound in human plasma at 10 uM by equilibrium dialysis method; format: ADME, cell-free
Method in brief: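 Equilibrium dialysis. Compound at 10 μM in the plasma (donor) chamber against phosphate buffer, rotated at 37 °C for 16 h. Drug in the plasma and buffer samples quantified by LC-MS/MS after methanol protein precipitation with internal standard. Standard curve 10 nM to 10 μM.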

Escherichia coli = assay: Antibacterial activity against Escherichia coli W3110 after 18 to 24 hrs by CLSI broth microdilution method; format: functional
Pseudomonas aeruginosa = assay: Antibacterial activity against Pseudomonas aeruginosa PAO1 after 18 to 24 hrs by CLSI broth microdilution method; format: functional
Streptococcus pneumoniae = assay: Antibacterial activity against penicillin-susceptible Streptococcus pneumoniae D39 after 18 to 24 hrs by CLSI broth microdilution method; format: functional
Staphylococcus aureus [11] = assay: Antibacterial activity against methicillin-susceptible Staphylococcus aureus after 18 to 24 hrs by CLSI broth microdilution method; format: functional
[12] = biological target: T1, Voltage-gated inwardly rectifying potassium channel KCNH2 (Homo sapiens, UniProt Q12809); assay: Displacement of [3H]-astemizole from human ERG expressed in HEK293 cells after 60 mins by liquid scintillation counter; format: cell-based
[13] = biological target: T1, Voltage-gated inwardly rectifying potassium channel KCNH2; assay: Inhibition of human ERG by Ionworks assay
Mus musculus [14] = assay: AUC (infinity) in CD1 mouse infected with methicillin-resistant Staphylococcus aureus ARC 1692 at 80 mg/kg/day, ip; format: ADME, organism-based, Plasma; design: dose 80 mg/kg/day, time infinity, route intraperitoneal; conditions: in vivo
Mus musculus [15] = assay: AUC (infinity) in CD1 mouse infected with methicillin-resistant Staphylococcus aureus ARC 1692 at 40 mg/kg/day, ip; format: ADME, organism-based, Plasma; design: dose 40 mg/kg/day, time infinity, route intraperitoneal; conditions: in vivo
Staphylococcus aureus [16] = assay: Antibacterial activity against methicillin-resistant Staphylococcus aureus ARC 1692 in ABT-treated CD1 mouse neutropenic thigh infection model assessed as reduction in log10 CFU per gram of thigh at 80 mg/kg/day, ip qd starting 2 hrs post-infection measured after 24 hrs; format: functional; conditions: route intraperitoneal
Staphylococcus aureus [17] = assay: Antibacterial activity against methicillin-resistant Staphylococcus aureus ARC 1692 in ABT-treated CD1 mouse neutropenic thigh infection model assessed as reduction in log10 CFU per gram of thigh at 40 mg/kg/day, ip qd starting 2 hrs post-infection measured after 24 hrs; format: functional; conditions: route intraperitoneal
Staphylococcus aureus [18] = assay: Antibacterial activity against linezolid-resistant Staphylococcus aureus ARC 3583 after 18 to 24 hrs by CLSI broth microdilution method; format: functional
Method in brief: (§2)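 CLSI broth microdilution in Mueller Hinton Broth 2. Inocula prepared from blood agar plates grown at 35 °C for 18–24 h. Compound in DMSO, 2% DMSO final, 11 doubling dilutions from 64 to 0.06 μg/mL. Plates read at 620 nm.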

Staphylococcus aureus [19] = assay: Antibacterial activity against vancomycin-resistant Staphylococcus aureus ARC 3186 after 18 to 24 hrs by CLSI broth microdilution method; format: functional; method in brief: as §2
Staphylococcus aureus [20] = assay: Antibacterial activity against hospital acquired methicillin-resistant Staphylococcus aureus ARC 1692 after 18 to 24 hrs by CLSI broth microdilution method; format: functional; method in brief: as §2
Staphylococcus aureus [21] = assay: Antibacterial activity against community acquired methicillin-resistant Staphylococcus aureus ARC 3189 after 18 to 24 hrs by CLSI broth microdilution method; format: functional; method in brief: as §2

T1 sequence (Q12809 whole entry): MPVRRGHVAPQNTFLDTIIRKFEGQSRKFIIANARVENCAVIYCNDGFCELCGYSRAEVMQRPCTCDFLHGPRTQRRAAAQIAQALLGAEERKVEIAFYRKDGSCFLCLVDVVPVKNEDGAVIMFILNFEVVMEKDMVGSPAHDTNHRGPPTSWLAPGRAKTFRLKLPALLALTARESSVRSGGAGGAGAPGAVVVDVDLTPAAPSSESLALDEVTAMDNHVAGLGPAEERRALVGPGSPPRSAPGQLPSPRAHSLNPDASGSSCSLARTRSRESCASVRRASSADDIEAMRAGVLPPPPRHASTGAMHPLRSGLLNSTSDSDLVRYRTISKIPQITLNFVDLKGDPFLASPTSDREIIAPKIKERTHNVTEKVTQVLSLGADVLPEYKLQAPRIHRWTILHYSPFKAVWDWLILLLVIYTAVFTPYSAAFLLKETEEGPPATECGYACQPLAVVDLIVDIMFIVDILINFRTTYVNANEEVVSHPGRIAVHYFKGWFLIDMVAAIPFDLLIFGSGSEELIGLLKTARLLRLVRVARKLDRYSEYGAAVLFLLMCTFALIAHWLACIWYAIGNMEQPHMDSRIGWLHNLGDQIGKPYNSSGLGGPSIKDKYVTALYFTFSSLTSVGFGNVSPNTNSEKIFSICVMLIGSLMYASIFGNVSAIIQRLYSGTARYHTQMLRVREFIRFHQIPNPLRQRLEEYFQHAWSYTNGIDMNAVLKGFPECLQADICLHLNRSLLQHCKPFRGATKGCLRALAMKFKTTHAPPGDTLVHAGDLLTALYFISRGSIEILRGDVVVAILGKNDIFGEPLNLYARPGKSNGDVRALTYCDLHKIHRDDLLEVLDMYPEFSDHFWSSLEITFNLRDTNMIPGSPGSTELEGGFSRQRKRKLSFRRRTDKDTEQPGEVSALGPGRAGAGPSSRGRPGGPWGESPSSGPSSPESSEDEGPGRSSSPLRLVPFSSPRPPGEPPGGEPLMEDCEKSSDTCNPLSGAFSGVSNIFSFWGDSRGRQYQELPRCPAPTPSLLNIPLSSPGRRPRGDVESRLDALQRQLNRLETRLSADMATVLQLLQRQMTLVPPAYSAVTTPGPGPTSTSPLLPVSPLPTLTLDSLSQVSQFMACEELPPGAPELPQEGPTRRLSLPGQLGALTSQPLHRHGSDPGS

Row | SMILES | pKa [7] | logD [8] | IC50 [9] | fraction unbound at 10 µM [10] | MIC (Escherichia coli) | MIC (Pseudomonas aeruginosa) | MIC (Streptococcus pneumoniae) | MIC (Staphylococcus aureus [11]) | MIC (Staphylococcus aureus [18]) | MIC (Staphylococcus aureus [19]) | also measured
1 | N#Cc1ccc2ccc(=O)n(CCN3CC[C@@H](NCc4ccc5c(n4)NC(=O)CO5)[C@@H](F)C3)c2c1 | 7.28 | 0.66 | 0.011 µM | 0.2 | 1 mg/L (≈ 2.1 µM) | 8 mg/L (≈ 16.8 µM) | 0.25 mg/L (≈ 0.525 µM) | 0.06 mg/L (≈ 0.126 µM) | – | – | AUC [1]: 25 µg·h/mL; AUC [2]: 2.5 µg·h/mL; half-life [3]: 5.4 h; Vd (Canis familiaris): 1.7 L/kg; Vd (Rattus norvegicus): 3 L/kg; hepatocyte CLint [4]: 2 µL/min/1e6 cells; hepatocyte CLint [5]: 8.6 µL/min/1e6 cells; hepatocyte CLint [6]: 14 µL/min/1e6 cells
2 | N#Cc1ccc2ccc(=O)n(CCN3CC[C@H](NCc4cc5c(cn4)OCCO5)[C@@H](F)C3)c2c1 (single isomer, unassigned; enantiomer B) | 6.66 | 1.53 | 0.016 µM | 0.09 | 8 mg/L (≈ 17.3 µM) | > 8 mg/L | 0.25 mg/L (≈ 0.539 µM) | 0.13 mg/L (≈ 0.28 µM) | – | – | IC50 [12]: 57 µM; IC50 [13]: 122 µM
3 | C[C@H]1COc2c(N3CCN(C)CC3)c(F)cc3c(=O)c(C(=O)O)cn1c23.C[C@H]1COc2c(N3CCN(C)CC3)c(F)cc3c(=O)c(C(=O)O)cn1c23.O [LEVOFLOXACIN] | – | – | – | – | – | – | – | – | > 16 mg/L | 16 mg/L | AUC (Mus musculus [14]): 11 µg/h/mL; AUC (Mus musculus [15]): 4 µg/h/mL; log10cfu (Staphylococcus aureus [16]): 1.4; log10cfu (Staphylococcus aureus [17]): 0.3; MIC (Staphylococcus aureus [20]): 0.125 mg/L; MIC (Staphylococcus aureus [21]): 8 mg/L
4 | CC(=O)NC[C@H]1CN(c2ccc(N3CCOCC3)c(F)c2)C(=O)O1 [LINEZOLID] | – | – | – | – | – | – | – | – | 16 mg/L (≈ 47.4 µM) | 1 mg/L (≈ 2.96 µM) | –
